Assay results of several laboratories.
Compare with care: the assays were run in different laboratories.
Target: Dual specificity protein kinase CLK3 (CLK3, Homo sapiens, UniProt P49761)

SMILES	observed	mode	technique	tested at	measurement	result
C=CC(=O)N1CCC([C@@H]2CCNc3c(C(N)=O)c(-c4ccc(Oc5ccccc5)cc4)nn32)CC1	enzyme activity	inhibitor	–	1 µM	inhibition	16%
C[C@H]1CC[C@H](n2c3cnccc3c3cnc(Nc4ccc5c(n4)CCN(C(=O)CO)C5)nc32)CC1	cell-free assay	–	–	1 µM	remaining signal	100%
CC(C)S(=O)(=O)c1ccc2nccc(Nc3ccc4sc(C5CCCC5)nc4c3)c2c1	enzyme activity	inhibitor	–	1 µM	activity vs control	110%
Cc1cc(O)c(-c2ccc([C@@H](C)CN(C)C)cc2)c2c1[nH]c(=O)c1sccc12	enzyme activity	inhibitor	–	0.1 µM	inhibition	-13.2%
CN1CCN(C(=O)c2ccc(NC(=O)Nc3ccc(N(C)c4ccnc(Nc5ccc(CS(C)(=O)=O)cc5)n4)cc3)cc2)CC1	binding	–	–	1 µM	remaining binding	95%
C1=C/COCc2cc(ccc2OCCN2CCCC2)Nc2nccc(n2)-c2cccc(c2)COC/1	binding	–	–	0.1 µM	remaining binding	100%
CCCCC(=O)Nc1ccc(-c2ccc3ncn(CCC)c(=O)c3c2)cn1	binding	–	competition with immobilised ligand	0.5 µM	remaining binding	78%
C=CC(=O)N1CCC[C@@H](n2nc(-c3ccc(Oc4ccccc4)cc3)c3c(N)ncnc32)C1	enzyme activity	inhibitor	–	1 µM	inhibition	23%
